Experimental data from ChEMBL document CHEMBL1136324, “The total synthesis of an aurone isolated from Uvaria hamiltonii: aurones and flavones as anticancer agents” (Bioorg Med Chem Lett, 2003).

Tests used:
[1] = system: K562; assay: Inhibitory activity against K562 human chronic myelogenous leukemia cell line using MTT assay after 5 days incubation of the compound; type: functional, cell-based; settings: K562, 120 h
Procedure, shortened: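 K562 cells exposed to drug for 5 days at 37 °C; growth read by MTT assay. IC50 taken as concentration giving 50% inhibition of cell growth.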

[2] = target: Tubulin alpha chain (Sus scrofa, UniProt P02550); assay: Concentration that cause a 50% inhibition in tubulin assembly as measured by an increase in turbidity using microtubule assembly assay
Tubulin alpha chain, sequence (P02550 whole entry, looked up): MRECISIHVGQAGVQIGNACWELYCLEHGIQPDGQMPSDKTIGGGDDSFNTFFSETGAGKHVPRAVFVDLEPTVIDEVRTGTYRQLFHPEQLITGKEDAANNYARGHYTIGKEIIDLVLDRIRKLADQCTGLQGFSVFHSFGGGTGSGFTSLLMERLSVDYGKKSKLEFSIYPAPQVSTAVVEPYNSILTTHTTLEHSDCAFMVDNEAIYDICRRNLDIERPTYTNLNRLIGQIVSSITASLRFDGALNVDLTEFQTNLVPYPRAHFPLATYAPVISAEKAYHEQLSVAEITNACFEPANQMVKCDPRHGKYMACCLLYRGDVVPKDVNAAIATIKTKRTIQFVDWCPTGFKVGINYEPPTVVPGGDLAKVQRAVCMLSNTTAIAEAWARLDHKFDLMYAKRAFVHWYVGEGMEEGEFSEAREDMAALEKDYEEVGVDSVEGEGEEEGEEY

[3] = system: K562; assay: Effect on G0-G1 phase of the cell cycle by flow cytometry; type: functional, Homo sapiens
Procedure, shortened: (§1)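 Cell-cycle phase distribution measured by flow cytometry in drug-treated cells, compared with untreated control.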

[4] = system: K562; assay: Effect on G2/M phase of the cell cycle by flow cytometry; type: functional, Homo sapiens; procedure, shortened: as §1
[5] = system: K562; assay: Effect on S phase of the cell cycle by flow cytometry; type: functional, Homo sapiens; procedure, shortened: as §1
[6] = target: Tubulin (Sus scrofa, UniProt P02554+P02550); assay: Ability to inhibit the binding of [3H]colchicine to porcine tubulin; type: protein assay

Compound	IC50 [1] [µM]	IC50 [2] [µM]	IC50 [6] [µM]	Activity [3]	Activity [4]	Activity [5]
COc1ccc(/C=C2\Oc3cc(OC)c(OC)c(OC)c3C2=O)cc1O	18	> 50	–	–	–	–
COc1cc2c(c(OC)c1OC)C(=O)/C(=C/c1cc(F)c(OC)c(F)c1)O2	> 50	–	–	–	–	–
COc1ccc(-c2cc(=O)c3cc(OC)c(OC)c(OC)c3o2)cc1F	0.59	> 50	–	–	–	–
COc1cc2c(c(OC)c1OC)O/C(=C\c1ccc(O)c(O)c1)C2=O	9.7	> 50	–	45	39	16
COc1cc2c(c(OC)c1OC)C(=O)/C(=C/c1ccc(O)c(O)c1)O2	12	> 50	–	57	25	18
COc1ccc(-c2cc(=O)c3c(OC)c(OC)c(OC)cc3o2)cc1O	22	> 50	–	–	–	–
COc1ccc(/C=C2\Oc3cc(OC)c(OC)c(OC)c3C2=O)cc1	> 50	–	–	–	–	–
COc1ccc(-c2cc(=O)c3cc(OC)c(OC)c(OC)c3o2)cc1	0.83	–	–	–	–	–
COc1ccc(/C=C2\Oc3cc(OC)c(OC)c(OC)c3C2=O)cc1F	> 50	> 50	–	–	–	–
COc1ccc(-c2cc(=O)c3c(OC)c(OC)c(OC)cc3o2)cc1F	> 50	> 50	–	–	–	–
COc1ccc(-c2cc(=O)c3c(OC)c(OC)c(OC)cc3o2)cc1	42	–	–	–	–	–

The next compounds have a lower IC50 [1] than those just listed; values first:

IC50 [1] [µM]	IC50 [2] [µM]	IC50 [6] [µM]	Compound	Activity [3]	Activity [4]	Activity [5]
0.15	–	–	COc1cc2c(c(OC)c1OC)O/C(=C\c1cc(F)c(OC)c(F)c1)C2=O	–	–	–
0.04	25	40	COc1ccc(-c2cc(=O)c3cc(OC)c(OC)c(OC)c3o2)cc1O	52	38	11
0.15	–	–	COc1ccc(/C=C2\Oc3c(cc(OC)c(OC)c3OC)C2=O)cc1	–	–	–
0.11	> 50	–	COc1ccc(/C=C2\Oc3c(cc(OC)c(OC)c3OC)C2=O)cc1F	12	77	11
0.05	22	60	COc1ccc(/C=C2\Oc3c(cc(OC)c(OC)c3OC)C2=O)cc1O	17	69	14
0.0002	0.5	–	COc1ccc(/C=C(\C)C(=O)c2cc(OC)c(OC)c(OC)c2)cc1O	10	83	7
